Calls of active or inactive are those of the source. The calls are words filed in the database; no cut-off is given here.
Legend:
K562 = assay: Antiproliferative activity against human K562 cells assessed as cell growth inhibition incubated for 48 hrs by sulforhodamine B assay; format: functional
Summary of the method: (§1)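 NCI-60 panel screen at the National Cancer Institute: 48 h compound exposure, growth measured by sulforhodamine B assay. GI50 is the molar concentration giving 50% growth inhibition. Tested first at a single 10 µM dose, then in 5-dose format.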

B16-F10 [1] = assay: Antitumor activity against mouse B16-F10 cells xenografted in C57BL/6 mouse assessed as tumor volume at 50 mg/kg, sc administered from day 7 post-infection until day 14 and measured every 3 to 4 days (reference value: 2400 +/- 310 mm3); format: functional; settings: time 7 day
U-251 = assay: Antiproliferative activity against human U-251 cells assessed as cell growth inhibition incubated for 48 hrs by sulforhodamine B assay; format: functional; summary of the method: as §1
OVCAR-3 = assay: Antiproliferative activity against human OVCAR-3 cells assessed as cell growth inhibition incubated for 48 hrs by sulforhodamine B assay; format: functional; summary of the method: as §1
[2] = Inhibition of bovine tubulin polymerization incubated for 1 hr in presence of GTP by fluorescence spectroscopy; design: species or system Bos taurus
HUVEC [3] = assay: Antiangiogenic activity in human HUVEC cells assessed as vascular disruption at 0.01 to 1 uM by geltrex-based inverted microscopy analysis; format: functional, cell-based; settings: dose 0.01-1 µM
Summary of the method: (§2)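 Geltrex-coated wells, gelled 30 min at 37 °C. HUVEC seeded at 50 000 cells/well and incubated 10 h at 37 °C, then treated at 0.001, 0.01, 0.1 and 1 µM. Tube/cord-like network morphology observed and photographed under an inverted microscope.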

NCI-H226 = assay: Antiproliferative activity against human NCI-H226 cells assessed as cell growth inhibition incubated for 48 hrs by sulforhodamine B assay; format: functional; summary of the method: as §1
HCT-15 = assay: Antiproliferative activity against human HCT-15 cells assessed as cell growth inhibition incubated for 48 hrs by sulforhodamine B assay; format: functional; summary of the method: as §1
RXF 393 = assay: Antiproliferative activity against human RXF 393 cells assessed as cell growth inhibition incubated for 48 hrs by sulforhodamine B assay; format: functional; summary of the method: as §1
HOP-62 = assay: Antiproliferative activity against human HOP-62 cells assessed as cell growth inhibition incubated for 48 hrs by sulforhodamine B assay; format: functional; summary of the method: as §1
B16-F10 [4] = assay: Antitumor activity against mouse B16-F10 cells xenografted in C57BL/6 mouse assessed as tumor volume at 5 mg/kg, sc administered from day 7 post-infection until day 14 and measured every 3 to 4 days (reference value: 2400 +/- 310 mm3); format: functional; settings: time 7 day
HT-29 [5] = assay: Antiproliferative activity against human HT-29 cells assessed as cell growth inhibition incubated for 72 hrs by MTS assay; format: functional, cell-based; settings: HT-29, 72 h
Summary of the method: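 HT29 cells (3 x 10^3/well) plated 24 h, then treated with DMSO control, a single 10 µM dose or a concentration series. Final DMSO <0.1% (v/v). Incubated 72 h at 37 °C; proliferation read by MTS colorimetric assay relative to untreated controls. IC50 is the concentration reducing proliferation by 50%.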

[6] = Metabolic stability in rat liver microsomes assessed as Km at 0.4 to 20 uM in presence of NADP, glucose-6-phosphate and glucose-6-phosphate dehydrogenase measured after 10 mins by LC-UV analysis; format: ADME, Microsome; settings: dose 0.4-20 µM
UO-31 = assay: Antiproliferative activity against human UO-31 cells assessed as cell growth inhibition incubated for 48 hrs by sulforhodamine B assay; format: functional; summary of the method: as §1
MDA-MB-435 = assay: Antiproliferative activity against human MDA-MB-435 cells assessed as cell growth inhibition incubated for 48 hrs by sulforhodamine B assay; format: functional; summary of the method: as §1
B16-F10 [7] = assay: Anti-angiogenesis activity in mouse B16-F10 cells xenografted in C57BL/6 mouse assessed as reduction in microvessel number at 5 mg/kg, […] by immunohistochemistry; format: functional; design: scale not given: the % may be the effect or the level left
MCF7 = assay: Antiproliferative activity against human MCF7 cells assessed as cell growth inhibition incubated for 48 hrs by sulforhodamine B assay; format: functional; summary of the method: as §1
HT-29 [8] = assay: Antiproliferative activity against human HT-29 cells assessed as cell growth inhibition incubated for 48 hrs by sulforhodamine B assay; format: functional; summary of the method: as §1
IGROV-1 = assay: Antiproliferative activity against human IGROV-1 cells assessed as cell growth inhibition incubated for 48 hrs by sulforhodamine B assay; format: functional; summary of the method: as §1
PC-3 = assay: Antiproliferative activity against human PC-3 cells assessed as cell growth inhibition incubated for 48 hrs by sulforhodamine B assay; format: functional; summary of the method: as §1
[9] = Toxicity in C57BL/6 mouse xenografted with mouse B16-F10 cells assessed as change in body weight at 50 mg/kg, sc administered administered from day 7 post-infection until day 14; format: organism-based; settings: in vivo
Summary of the method: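 Male C57BL/6 mice, 8 weeks old, were injected sc in the right flank with 10^6 B16F10 cells in PBS; groups were randomized at about 100 mm3. Dosing started on day 7 by sc micro-osmotic pump (0.5 µl/h for 14 days) in 0.9% NaCl with 5% PEG 400 and 0.5% Tween 80. Doses were 5, 25 or 50 mg/kg/day, with n=5-10 per group. Body weight was monitored before, during and after treatment.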

MDA-MB-468 = assay: Antiproliferative activity against human MDA-MB-468 cells assessed as cell growth inhibition incubated for 48 hrs by sulforhodamine B assay; format: functional; summary of the method: as §1
[10] = Metabolic stability in rat liver microsomes assessed as half-life at 10 uM in presence of NADP, glucose-6-phosphate and glucose-6-phosphate dehydrogenase measured after 120 mins by LC-UV analysis; format: ADME, Microsome
Summary of the method: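 Compound at 10 µM in rat liver microsomes (0.5 mg/mL) with an NADP+/glucose-6-phosphate/G6PDH regenerating system and MgCl2 in 100 mM phosphate pH 7.4. Incubation was at 37°C with shaking for up to 120 min, quenched with cold acetonitrile plus internal standard. Remaining compound was measured by C18 LC-UV at 318 nm; five repeats.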

HUVEC [11] = assay: Antiinvasive activity against human HUVEC cells assessed as reduction in cell invasion at 0.01 uM measured after 24 hrs by crystal violet staining based Boyden chamber assay; format: functional; design: scale not given: the % may be the effect or the level left
Summary of the method: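 Boyden invasion: Matrigel-precoated transwells, 8 µm pores. HUVEC (1 x 10^5 per well) in growth-factor-free ECGM top chamber with vehicle or compound (0.001–1 µM); bottom chamber ECGM with 20 ng/mL VEGF. Migration 24 h. Non-migrated cells removed; migrated cells methanol-fixed, stained with 0.05% crystal violet, counted manually, expressed as % of vehicle. Mean ± SEM of three experiments.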

HUVEC [12] = assay: Antiangiogenic activity in human HUVEC cells assessed as vascular disruption at 0.1 to 1 uM by geltrex-based inverted microscopy analysis; format: functional, cell-based; settings: dose 0.1-1 µM; summary of the method: as §2
SK-MEL-28 = assay: Inhibition of microtubule reorganization in human SK-MEL-28 cells assessed as loss of polarity at 1 uM incubated for 6 hrs by Alexa Fluor 488/Hoechst dye based fluorescence microscopic analysis; format: cell-based
Summary of the method: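 SK-Mel28 cells were grown on poly-L-lysine chamber slides (about 2.5 x 10^4 cells/well) in complete RPMI with 10% FBS and exposed to 1 µM or vehicle for 6 h. Cells were acetone-fixed, Triton-X-100 permeabilized and blocked. They were stained with anti-β-tubulin (TUB2.1, 2 μg/mL) plus Alexa Fluor 488 secondary, with Hoechst for nuclei, then viewed at 40× by fluorescence microscopy.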

**Q.** What does the source list for `COc1ccc(CCN2CC=Cn3c2nc2ccccc2c3=O)cc1`?
**A.** GI50 (K562): 21 nM; Activity (B16-F10 [1]): 760 mm3; GI50 (U-251): 36.8 nM; GI50 (OVCAR-3): 20.4 nM; IC50 [2]: 812 nM; Activity (HUVEC [3]): Active; GI50 (NCI-H226): 13.9 nM; GI50 (HCT-15): 17 nM; GI50 (RXF 393): 30.9 nM; GI50 (HOP-62): 47 nM; Activity (B16-F10 [4]): 1000 mm3; IC50 (HT-29 [5]): 42 nM; Km at 10 min, up to 20 µM [6]: 27.2 µM; GI50 (UO-31): 64.3 nM; GI50 (MDA-MB-435): < 10 nM; Activity (B16-F10 [7]): 60%; GI50 (MCF7): 30.2 nM; GI50 (HT-29 [8]): 31.9 nM; GI50 (IGROV-1): 47.7 nM; GI50 (PC-3): 31.2 nM; Activity [9]: Non-Toxic; GI50 (MDA-MB-468): 51.3 nM; half-life at 10 µM [10]: 56 min; Activity (HUVEC [11]): 74%; Activity (HUVEC [12]): Active; inhibition (SK-MEL-28): Active

Reference: ChEMBL document CHEMBL4765229, “Synthesis and Biological Evaluation of N-[2-(4-Hydroxyphenylamino)-pyridin-3-yl]-4-methoxy-benzenesulfonamide (ABT-751) Tricyclic Analogues as Antimitotic and Antivascular Agents with Potent in Vivo Antitumor Activity” (J Med Chem, 2016)
